Assay results from ChEMBL document CHEMBL1153598, “Syntheses of low-hemolytic antimicrobial gratisin peptides” (Bioorg Med Chem Lett, 2009).
≈ marks a conversion by molar mass, not a printed value. Non-standard residues stand in square brackets, D forms with d. Residues, ends and D or L forms follow the SMILES beside them. Orn = NCCC[C@H](N)C(=O)O

Experiments:
[1] = test system: Staphylococcus epidermidis; assay: Antibiotic activity against Staphylococcus epidermidis NBRC 12933 by microplate dilution assay; type: functional
Method in brief: (§1)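 Minimum inhibitory concentration determined by microplate dilution, inoculum 10⁶ organisms per ml. Strains tested: Bacillus subtilis NBRC 3513, Bacillus megaterium ATCC 19213, Staphylococcus epidermidis NBRC 12933, Staphylococcus aureus NBRC 12732, Pseudomonas aeruginosa NBRC 3080, Escherichia coli NBRC 12734. MIC reported in µg/mL.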

[2] = test system: Pseudomonas aeruginosa; assay: Antibiotic activity against Pseudomonas aeruginosa NBRC 3080 by microplate dilution assay; type: functional; method in brief: as §1
[3] = test system: Bacillus subtilis; assay: Antibiotic activity against Bacillus subtilis NBRC 3513 by microplate dilution assay; type: functional; method in brief: as §1
[4] = Cytotoxicity against human red blood cells assessed as hemolysis after 30 mins; type: cell-based; conditions: erythrocyte, 0.5 h
[5] = test system: Priestia megaterium; assay: Antibiotic activity against Bacillus megaterium ATCC 19213 by microplate dilution assay; type: functional; method in brief: as §1
[6] = test system: Escherichia coli; assay: Antibiotic activity against Escherichia coli NBRC 12734 by microplate dilution assay; type: functional; method in brief: as §1
[7] = test system: Staphylococcus aureus; assay: Antibiotic activity against Staphylococcus aureus NBRC 12732 by microplate dilution assay; type: functional; method in brief: as §1

Row | SMILES | MIC [1] [µg/mL] | MIC [2] [µg/mL] | MIC [3] [µg/mL] | Activity [4] | MIC [5] [µg/mL] | MIC [6] [µg/mL] | MIC [7] [µg/mL]
1 | CC(C)C[C@@H]1NC(=O)[C@H](CCCN)NC(=O)[C@H](C(C)C)NC(=O)[C@@H](CCC(N)=O)NC(=O)[C@@H]2CCCN2C(=O)[C@@H](Cc2ccccc2)NC(=O)[C@H](CC(C)C)NC(=O)[C@H](CCCN)NC(=O)[C@H](C(C)C)NC(=O)[C@@H](CCC(N)=O)NC(=O)[C@@H]2CCCN2C(=O)[C@@H](Cc2ccccc2)NC1=O | 25 (≈ 17.9 µM) | > 100 | 12.5 (≈ 8.94 µM) | Dose-dependent effect | 12.5 (≈ 8.94 µM) | > 100 | 25 (≈ 17.9 µM)
2 | CC(C)C[C@@H]1NC(=O)[C@H](CCCN)NC(=O)[C@H](C(C)C)NC(=O)[C@@H](CCCN)NC(=O)[C@@H]2CCCN2C(=O)[C@@H](Cc2ccccc2)NC(=O)[C@H](CC(C)C)NC(=O)[C@H](CCCN)NC(=O)[C@H](C(C)C)NC(=O)[C@@H](CCCN)NC(=O)[C@@H]2CCCN2C(=O)[C@@H](Cc2ccccc2)NC1=O | 6.25 (≈ 4.56 µM) | 25 (≈ 18.3 µM) | 6.25 (≈ 4.56 µM) | Dose-dependent effect | 6.25 (≈ 4.56 µM) | 25 (≈ 18.3 µM) | 6.25 (≈ 4.56 µM)
3 | CCCC[C@H]1NC(=O)[C@@H]2CCCN2C(=O)[C@@H](Cc2ccccc2)NC(=O)[C@H](CC(C)C)NC(=O)[C@H](CCCN)NC(=O)[C@H](C(C)C)NC(=O)[C@@H](CCCC)NC(=O)[C@@H]2CCCN2C(=O)[C@@H](Cc2ccccc2)NC(=O)[C@H](CC(C)C)NC(=O)[C@H](CCCN)NC(=O)[C@H](C(C)C)NC1=O | 6.25 (≈ 4.57 µM) | 50 (≈ 36.6 µM) | 6.25 (≈ 4.57 µM) | Dose-dependent effect | 6.25 (≈ 4.57 µM) | 100 (≈ 73.1 µM) | 3.13 (≈ 2.29 µM)
4 | CC(C)C[C@@H]1NC(=O)[C@H](CCCN)NC(=O)[C@H](C(C)C)NC(=O)[C@@H](Cc2cnc[nH]2)NC(=O)[C@@H]2CCCN2C(=O)[C@@H](Cc2ccccc2)NC(=O)[C@H](CC(C)C)NC(=O)[C@H](CCCN)NC(=O)[C@H](C(C)C)NC(=O)[C@@H](Cc2cnc[nH]2)NC(=O)[C@@H]2CCCN2C(=O)[C@@H](Cc2ccccc2)NC1=O | 25 (≈ 17.7 µM) | > 100 | 12.5 (≈ 8.83 µM) | Dose-dependent effect | 12.5 (≈ 8.83 µM) | > 100 | 12.5 (≈ 8.83 µM)
5 | CC(C)C[C@@H]1NC(=O)[C@H](CCCN)NC(=O)[C@H](C(C)C)NC(=O)[C@@H](CCCNC(=N)N)NC(=O)[C@@H]2CCCN2C(=O)[C@@H](Cc2ccccc2)NC(=O)[C@H](CC(C)C)NC(=O)[C@H](CCCN)NC(=O)[C@H](C(C)C)NC(=O)[C@@H](CCCNC(=N)N)NC(=O)[C@@H]2CCCN2C(=O)[C@@H](Cc2ccccc2)NC1=O | 6.25 (≈ 4.3 µM) | 12.5 (≈ 8.6 µM) | 6.25 (≈ 4.3 µM) | Dose-dependent effect | 3.13 (≈ 2.15 µM) | 12.5 (≈ 8.6 µM) | 3.13 (≈ 2.15 µM)
6 | CC(C)C[C@@H]1NC(=O)[C@H](CCCN)NC(=O)[C@H](C(C)C)NC(=O)[C@@H](Cc2ccccc2)NC(=O)[C@@H]2CCCN2C(=O)[C@@H](Cc2ccccc2)NC(=O)[C@H](CC(C)C)NC(=O)[C@H](CCCN)NC(=O)[C@H](C(C)C)NC(=O)[C@@H](Cc2ccccc2)NC(=O)[C@@H]2CCCN2C(=O)[C@@H](Cc2ccccc2)NC1=O | 12.5 (≈ 8.71 µM) | 100 (≈ 69.6 µM) | 6.25 (≈ 4.35 µM) | Dose-dependent effect | 6.25 (≈ 4.35 µM) | > 100 | 12.5 (≈ 8.71 µM)
7 | CC(C)C[C@@H]1NC(=O)[C@H](CCCN)NC(=O)[C@H](C(C)C)NC(=O)CNC(=O)[C@@H]2CCCN2C(=O)[C@@H](Cc2ccccc2)NC(=O)[C@H](CC(C)C)NC(=O)[C@H](CCCN)NC(=O)[C@H](C(C)C)NC(=O)CNC(=O)[C@@H]2CCCN2C(=O)[C@@H](Cc2ccccc2)NC1=O | > 100 | > 100 | 100 (≈ 79.6 µM) | Dose-dependent effect | 100 (≈ 79.6 µM) | > 100 | 100 (≈ 79.6 µM)
8 | CCC[C@H]1NC(=O)[C@@H]2CCCN2C(=O)[C@@H](Cc2ccccc2)NC(=O)[C@H](CC(C)C)NC(=O)[C@H](CCCN)NC(=O)[C@H](C(C)C)NC(=O)[C@@H](CCC)NC(=O)[C@@H]2CCCN2C(=O)[C@@H](Cc2ccccc2)NC(=O)[C@H](CC(C)C)NC(=O)[C@H](CCCN)NC(=O)[C@H](C(C)C)NC1=O | 25 (≈ 18.7 µM) | > 100 | 12.5 (≈ 9.33 µM) | Dose-dependent effect | 12.5 (≈ 9.33 µM) | > 100 | 12.5 (≈ 9.33 µM)
9 | CC(C)C[C@@H]1NC(=O)[C@H](CCCN)NC(=O)[C@H](C(C)C)NC(=O)[C@@H](CC(C)C)NC(=O)[C@@H]2CCCN2C(=O)[C@@H](Cc2ccccc2)NC(=O)[C@H](CC(C)C)NC(=O)[C@H](CCCN)NC(=O)[C@H](C(C)C)NC(=O)[C@@H](CC(C)C)NC(=O)[C@@H]2CCCN2C(=O)[C@@H](Cc2ccccc2)NC1=O | 12.5 (≈ 9.14 µM) | 100 (≈ 73.1 µM) | 6.25 (≈ 4.57 µM) | Dose-dependent effect | 6.25 (≈ 4.57 µM) | > 100 | 12.5 (≈ 9.14 µM)
10 | CC(C)C[C@@H]1NC(=O)[C@H](CCCN)NC(=O)[C@H](C(C)C)NC(=O)[C@@H](CCC(=O)O)NC(=O)[C@@H]2CCCN2C(=O)[C@@H](Cc2ccccc2)NC(=O)[C@H](CC(C)C)NC(=O)[C@H](CCCN)NC(=O)[C@H](C(C)C)NC(=O)[C@@H](CCC(=O)O)NC(=O)[C@@H]2CCCN2C(=O)[C@@H](Cc2ccccc2)NC1=O | > 100 | > 100 | > 100 | Dose-dependent effect | > 100 | > 100 | > 100
11 | CC(C)C[C@@H]1NC(=O)[C@H](CCCN)NC(=O)[C@H](C(C)C)NC(=O)[C@@H]([C@H](C)O)NC(=O)[C@@H]2CCCN2C(=O)[C@@H](Cc2ccccc2)NC(=O)[C@H](CC(C)C)NC(=O)[C@H](CCCN)NC(=O)[C@H](C(C)C)NC(=O)[C@@H]([C@H](C)O)NC(=O)[C@@H]2CCCN2C(=O)[C@@H](Cc2ccccc2)NC1=O [listing 1 of 2 here] | – | – | – | Dose-dependent effect | – | – | –
12 | CC(C)C[C@@H]1NC(=O)[C@H](CCCN)NC(=O)[C@H](C(C)C)NC(=O)[C@@H]([C@H](C)O)NC(=O)[C@@H]2CCCN2C(=O)[C@@H](Cc2ccccc2)NC(=O)[C@H](CC(C)C)NC(=O)[C@H](CCCN)NC(=O)[C@H](C(C)C)NC(=O)[C@@H]([C@H](C)O)NC(=O)[C@@H]2CCCN2C(=O)[C@@H](Cc2ccccc2)NC1=O [listing 2 of 2 here] | 100 (≈ 74.4 µM) | > 100 | 100 (≈ 74.4 µM) | – | 100 (≈ 74.4 µM) | > 100 | 50 (≈ 37.2 µM)
13 | CC(C)C[C@@H]1NC(=O)[C@H](CCCN)NC(=O)[C@H](C(C)C)NC(=O)[C@@H](C(C)C)NC(=O)[C@@H]2CCCN2C(=O)[C@@H](Cc2ccccc2)NC(=O)[C@H](CC(C)C)NC(=O)[C@H](CCCN)NC(=O)[C@H](C(C)C)NC(=O)[C@@H](C(C)C)NC(=O)[C@@H]2CCCN2C(=O)[C@@H](Cc2ccccc2)NC1=O | 12.5 (≈ 9.33 µM) | > 100 | 6.25 (≈ 4.67 µM) | Dose-dependent effect | 6.25 (≈ 4.67 µM) | > 100 | 12.5 (≈ 9.33 µM)
14 | CC(C)C[C@@H]1NC(=O)[C@H](CCCN)NC(=O)[C@H](C(C)C)NC(=O)[C@@H](CO)NC(=O)[C@@H]2CCCN2C(=O)[C@@H](Cc2ccccc2)NC(=O)[C@H](CC(C)C)NC(=O)[C@H](CCCN)NC(=O)[C@H](C(C)C)NC(=O)[C@@H](CO)NC(=O)[C@@H]2CCCN2C(=O)[C@@H](Cc2ccccc2)NC1=O | > 100 | > 100 | > 100 | Dose-dependent effect | > 100 | > 100 | 100 (≈ 76 µM)
15 | CC(C)C[C@@H]1NC(=O)[C@H](CCCN)NC(=O)[C@H](C(C)C)NC(=O)[C@@H](CCCCN)NC(=O)[C@@H]2CCCN2C(=O)[C@@H](Cc2ccccc2)NC(=O)[C@H](CC(C)C)NC(=O)[C@H](CCCN)NC(=O)[C@H](C(C)C)NC(=O)[C@@H](CCCCN)NC(=O)[C@@H]2CCCN2C(=O)[C@@H](Cc2ccccc2)NC1=O | 6.25 (≈ 4.47 µM) | 12.5 (≈ 8.94 µM) | 6.25 (≈ 4.47 µM) | Dose-dependent effect | 6.25 (≈ 4.47 µM) | 25 (≈ 17.9 µM) | 6.25 (≈ 4.47 µM)
16 | CC(C)C[C@@H]1NC(=O)[C@H](CCCN)NC(=O)[C@H](C(C)C)NC(=O)[C@@H](C)NC(=O)[C@@H]2CCCN2C(=O)[C@@H](Cc2ccccc2)NC(=O)[C@H](CC(C)C)NC(=O)[C@H](CCCN)NC(=O)[C@H](C(C)C)NC(=O)[C@@H](C)NC(=O)[C@@H]2CCCN2C(=O)[C@@H](Cc2ccccc2)NC1=O (cyclo(L[dF]P[dA]V[Orn]L[dF]P[dA]V[Orn])) | 25 (≈ 19.5 µM) | > 100 | 12.5 (≈ 9.74 µM) | Dose-dependent effect | 12.5 (≈ 9.74 µM) | > 100 | 12.5 (≈ 9.74 µM)
17 | CC(C)C[C@@H]1NC(=O)[C@H](CCCN)NC(=O)[C@H](C(C)C)NC(=O)[C@@H]2CCCN2C(=O)[C@@H](Cc2ccccc2)NC(=O)[C@H](CC(C)C)NC(=O)[C@H](CCCN)NC(=O)[C@H](C(C)C)NC(=O)[C@@H]2CCCN2C(=O)[C@@H](Cc2ccccc2)NC1=O [GRAMICIDIN S] (cyclo(L[dF]PV[Orn]L[dF]PV[Orn])) | 3.13 (≈ 2.74 µM) | 25 (≈ 21.9 µM) | 3.13 (≈ 2.74 µM) | Dose-dependent effect | 3.13 (≈ 2.74 µM) | 25 (≈ 21.9 µM) | 3.13 (≈ 2.74 µM)
18 | CC(C)C[C@@H]1NC(=O)[C@H](CCCN)NC(=O)[C@H](C(C)C)NC(=O)[C@@H](Cc2ccc(O)cc2)NC(=O)[C@@H]2CCCN2C(=O)[C@@H](Cc2ccccc2)NC(=O)[C@H](CC(C)C)NC(=O)[C@H](CCCN)NC(=O)[C@H](C(C)C)NC(=O)[C@@H](Cc2ccc(O)cc2)NC(=O)[C@@H]2CCCN2C(=O)[C@@H](Cc2ccccc2)NC1=O [GRATISIN] | 12.5 (≈ 8.52 µM) | 100 (≈ 68.1 µM) | 6.25 (≈ 4.26 µM) | Dose-dependent effect | 6.25 (≈ 4.26 µM) | 100 (≈ 68.1 µM) | 6.25 (≈ 4.26 µM)
